Experimental data: ChEMBL document CHEMBL1142163 (Antimicrob Agents Chemother, 2007)

Columns and labels:
[1] = Cmax in patient with invasive mycoses on day 1; format: ADME, organism-based; conditions: human, in vivo
[2] = AUC in leukemic patient with pulmonary aspergillosis at 200 mg twice daily, po on day 7; format: ADME, organism-based; conditions: human, plasma
Outline: (§1)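 Patients' citrated blood drawn just before and 2, 4, 6 and 12 h after a dose on days 2, 7 and 14 of therapy. Plasma was analysed by HPLC: acetonitrile precipitation, C18 column, UV detection at 255 nm. AUC over the 0–12 h dosing interval used the linear trapezoidal rule during rise and the log trapezoidal rule during decay. Cmax and trough were summarised descriptively.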

[3] = AUC in leukemic neutropenic patient with pulmonary aspergillosis at 300 mg twice daily, po on day 1; format: ADME, organism-based; conditions: human, plasma
Homo sapiens [4] = assay: Trough concentration in leukemic patient with pulmonary aspergillosis at 200 mg twice daily, po on day 14; format: ADME, organism-based; conditions: in vivo; outline: as §1
[5] = AUC in leukemic patient with pulmonary aspergillosis at 200 mg twice daily, po on day 14; format: ADME, organism-based; conditions: human, plasma; outline: as §1
Kluyveromyces marxianus = assay: Growth inhibition of Candida kefyr B11501 at 0.2 to 25 mg/L; format: functional
Outline: (§2)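 Agar-well diffusion bioassay. Overnight YPD culture at 35°C was diluted to 1.5 x 10^7 CFU/ml inoculum. Agar contained yeast nitrogen base, glucose and phosphate buffer pH 5.5. Wells held 25 µl spiked plasma standards (8 points, 0.2–25 mg/liter). Plates stood 2 h at 4°C for diffusion, then 14 h at 35°C. Inhibition zones: four diameters by caliper.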

Candida albicans [6] = assay: Growth inhibition of Candida albicans ATCC 95020 at 0.2 to 25 mg/L; format: functional; outline: as §2
[7] = Cmax in leukemic neutropenic patient with pulmonary aspergillosis at 300 mg twice daily, po; format: ADME, organism-based; set-up: dose 300 mg, route oral; conditions: human, in vivo; outline: as §1
Homo sapiens [8] = assay: Trough concentration in leukemic patient with pulmonary aspergillosis at 200 mg twice daily, po on day 7; format: ADME, organism-based; conditions: in vivo; outline: as §1
[9] = Cmax in leukemic patient with pulmonary aspergillosis at 200 mg twice daily, po on day 14; format: ADME, organism-based; set-up: dose 200 mg, route oral; conditions: human, in vivo; outline: as §1
Homo sapiens [10] = assay: Trough level in leukemic neutropenic patient with pulmonary aspergillosis at 300 mg twice daily, po; format: ADME, organism-based; conditions: in vivo; outline: as §1
[11] = Cmax in leukemic patient with pulmonary aspergillosis at 200 mg twice daily, po on day 7; format: ADME, organism-based; set-up: dose 200 mg, route oral; conditions: human, in vivo; outline: as §1
Homo sapiens [12] = organism: Homo sapiens; assay: Trough level in patient with invasive mycoses on day 1; format: ADME, organism-based; conditions: in vivo
Candida albicans [13] = assay: Growth inhibition of Candida albicans mutant DSY2621 at 0.2 to 25 mg/L; format: functional; outline: as §2
[14] = AUC in leukemic neutropenic patient with pulmonary aspergillosis at 300 mg twice daily, po on day 7; format: ADME, organism-based; conditions: human, plasma; outline: as §1

**Q.** Which results are given for `C[C@@H](c1ncncc1F)[C@](O)(Cn1cncn1)c1ccc(F)cc1F` [VORICONAZOLE]?
**A.** Cmax [1]: 6000 ng/mL; AUC [2]: 12900 ng·h/mL; AUC [3]: 43000 ng·h/mL; Cmin (Homo sapiens [4]): 0.2 mg/L; AUC [5]: 2900 ng·h/mL; Inhibition (Kluyveromyces marxianus): 23 mm; Inhibition (Candida albicans [6]): 21 mm; Cmax [7]: 4300 ng/mL; Cmin (Homo sapiens [8]): 0.5 mg/L; Cmax [9]: 300 ng/mL; Cmin (Homo sapiens [10]): 2.6 mg/L; Cmax [11]: 1900 ng/mL; Cmin (Homo sapiens [12]): 3 mg/L; Inhibition (Candida albicans [13]): 17 mm; AUC [14]: 40500 ng·h/mL
